Assay results taken from EPA's CvTdb concentration-time database.
Values belong to the compound of their own block, whether it stands above or below them.

How the values were obtained:
Rat [1] = test: concentration in liver after dosing; details: 3360 h; dosed: Perfluorodecanoic acid; 10 mg/kg; oral; Male; Harlan Sprague Dawley
Rat [2] = test: concentration in plasma after dosing; details: dosed: Perfluorodecanoic acid, 2 mg/kg, iv, Male, F344
Rat [3] = test: concentration in plasma after dosing; details: dosed: Perfluorodecanoic acid, 2 mg/kg, iv, Male, F344; remark: listed apart in the source
Rat [4] = test: concentration in plasma after dosing; details: 5 h; dosed: Di-n-butyl phthalate; 20 mg/kg; iv; Male; Sprague-Dawley
Rat [5] = test: concentration in plasma after dosing; details: 10 min; dosed: dichloroacetic acid; 10 mg/kg; iv; Male; F344
Rat [6] = test: concentration in plasma after dosing; details: dosed: dichloroacetic acid, 60 mg/kg, iv, Female, Harlan Sprague-Dawley
Rat [7] = test: concentration in plasma after dosing; details: 20 min; dosed: dichloroacetic acid; 10 mg/kg; oral; Male; Harlan Sprague Dawley
human = details: dosed: tetrachloroethylene, 144 ppm, inhalation, duration: 4 hr, male
How it was run: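 A PubMed search, classifier screening and manual review identified published in vivo toxicokinetic studies, which together with two structured collections supplied concentration-versus-time and amount-versus-time points. Points were mostly digitised from plot screenshots with WebPlotDigitizer, otherwise copied from tables. Dose, route, subject details and medium were hand-curated from each paper, and sampling and analytical methods are those of the sources, often unreported.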

Rat [8] = test: concentration in heart after dosing; details: 4 h; dosed: Bis 2-Chloroethoxy Methane; 20 mg/kg; iv; Male; F344
Rat [9] = test: concentration in heart after dosing; details: 20 min; dosed: Bis 2-Chloroethoxy Methane; 20 mg/kg; iv; Female; F344
Rat [10] = test: concentration in liver after dosing; details: 20 min; dosed: Bis 2-Chloroethoxy Methane; 20 mg/kg; iv; Female; F344
Rat [11] = test: concentration in plasma after dosing; details: dosed: Bis 2-Chloroethoxy Methane, 40 mg/kg, iv, Male, Harlan Sprague Dawley
Rat [12] = test: concentration in liver after dosing; details: 40 min; dosed: Bis 2-Chloroethoxy Methane; 20 mg/kg; iv; Female; F344
Rat [13] = test: concentration in thymus after dosing; details: 4 h; dosed: Bis 2-Chloroethoxy Methane; 20 mg/kg; iv; Female; F344
Rat [14] = test: concentration in plasma after dosing; details: dosed: Bis 2-Chloroethoxy Methane, 40 mg/kg, iv, Male, Harlan Sprague Dawley; remark: listed apart in the source
Rat [15] = test: concentration in heart after dosing; details: 10 min; dosed: Bis 2-Chloroethoxy Methane; 20 mg/kg; iv; Female; F344
Rat [16] = test: concentration in plasma after dosing; details: 3 h; dosed: Bis 2-Chloroethoxy Methane; 40 mg/kg; iv; Male; Harlan Sprague Dawley
Rat [17] = test: concentration in kidney after dosing; details: 12 h; dosed: Fluorotelomer alcohol 8+2; 24 mg/kg; oral; Male; Harlan Sprague Dawley
Rat [18] = test: concentration in plasma after dosing; details: dosed: Fluorotelomer alcohol 8+2, 40 mg/kg, iv, Male, F344
Rat [19] = test: concentration in plasma after dosing; details: dosed: Fluorotelomer alcohol 8+2, 40 mg/kg, iv, Female, Harlan Sprague-Dawley
Rat [20] = test: concentration in kidney after dosing; details: 12 h; dosed: Fluorotelomer alcohol 8+2; 80 mg/kg; oral; Female; Harlan Sprague Dawley
Rat [21] = test: concentration in liver after dosing; details: 1 h; dosed: Fluorotelomer alcohol 8+2; 24 mg/kg; oral; Male; Harlan Sprague Dawley
Rat [22] = test: concentration in liver after dosing; details: 1 h; dosed: Fluorotelomer alcohol 8+2; 80 mg/kg; oral; Female; Harlan Sprague Dawley
Rat [23] = test: concentration in kidney after dosing; details: 3 h; dosed: Fluorotelomer alcohol 8+2; 24 mg/kg; oral; Male; Harlan Sprague Dawley
Rat [24] = test: concentration in liver after dosing; details: 1 h; dosed: Fluorotelomer alcohol 8+2; 24 mg/kg; oral; Male; Harlan Sprague Dawley; remark: listed apart in the source
Rat [25] = test: concentration in brain after dosing; details: 3 h; dosed: Fluorotelomer alcohol 8+2; 80 mg/kg; oral; Female; Harlan Sprague Dawley
Rat [26] = test: concentration in liver after dosing; details: 40 min; dosed: Thiodiglycolic Acid; 20 mg/kg; iv; Male; Harlan Sprague Dawley
Rat [27] = test: concentration in plasma after dosing; details: 1 h; dosed: Thiodiglycolic Acid; 20 mg/kg; iv; Female; Harlan Sprague Dawley
Rat [28] = test: concentration in thymus after dosing; details: 8 h; dosed: Thiodiglycolic Acid; 20 mg/kg; iv; Female; Harlan Sprague Dawley
Rat [29] = test: concentration in plasma after dosing; details: 1 h; dosed: Thiodiglycolic Acid; 20 mg/kg; iv; Female; Harlan Sprague Dawley; remark: listed apart in the source
Rat [30] = test: concentration in heart after dosing; details: 4 h; dosed: Thiodiglycolic Acid; 20 mg/kg; iv; Male; Harlan Sprague Dawley
Rat [31] = test: concentration in heart after dosing; details: 40 min; dosed: Thiodiglycolic Acid; 20 mg/kg; iv; Male; Harlan Sprague Dawley
Rat [32] = test: concentration in thymus after dosing; details: 20 min; dosed: Thiodiglycolic Acid; 20 mg/kg; iv; Female; F344
Rat [33] = test: concentration in thymus after dosing; details: 10 min; dosed: Thiodiglycolic Acid; 20 mg/kg; iv; Female; Harlan Sprague Dawley
Rat [34] = test: concentration in plasma after dosing; details: 3 h; dosed: Thiodiglycolic Acid; 20 mg/kg; iv; Female; Harlan Sprague Dawley
Rat [35] = test: concentration in heart after dosing; details: 20 min; dosed: Thiodiglycolic Acid; 20 mg/kg; iv; Female; Harlan Sprague Dawley
Rat [36] = test: concentration in thymus after dosing; details: 3 h; dosed: Thiodiglycolic Acid; 20 mg/kg; iv; Female; Harlan Sprague Dawley

Structure (SMILES): O=C(O)C(F)(F)C(F)(F)C(F)(F)C(F)(F)C(F)(F)C(F)(F)C(F)(F)C(F)(F)C(F)(F)F [Perfluorodecanoic acid]
- concentration in liver (Rat [1]): 6930 ng/g
- concentration in plasma (Rat [2]; 5 min): 8200 ng/mL
- concentration in plasma (Rat [2]; 192 h): 3280 ng/mL
- concentration in plasma (Rat [3]; 6 h): 6240 ng/mL
- concentration in plasma (Rat [3]; 864 h): 2140 ng/mL

Structure (SMILES): CCCCOC(=O)c1ccccc1C(=O)O [Mono-n-butyl phthalate]
- concentration in plasma (Rat [4]): 1.03 µg/mL

Structure (SMILES): O=C(O)C(Cl)Cl [dichloroacetic acid]
- concentration in plasma (Rat [5]): 7.78 µg/mL
- concentration in plasma (Rat [6]; 1 h): 16.8 µg/mL
- concentration in plasma (Rat [6]; 2 h): 1.34 µg/mL
- concentration in plasma (Rat [7]): 0.68 µg/mL

Structure (SMILES): O=C(O)C(Cl)(Cl)Cl [trichloroacetic acid]
- amount in urine after dosing (human; 22 h): 6.91 mg
- amount in urine after dosing (human; 46 h): 2.33 mg
- amount in urine after dosing (human; 70 h): 2.17 mg

Structure (SMILES): ClCCOCOCCCl [Bis 2-Chloroethoxy Methane]
- concentration in heart (Rat [8]): 83.9 ng/g
- concentration in heart (Rat [9]): 6490 ng/g
- concentration in liver (Rat [10]): 1330 ng/g
- concentration in plasma (Rat [11]; 20 min): 9720 ng/mL
- concentration in plasma (Rat [11]; 6.667 h): 40.1 ng/mL
- concentration in liver (Rat [12]): 636 ng/g
- concentration in thymus (Rat [13]): 76.5 ng/g
- concentration in plasma (Rat [14]; 40 min): 6610 ng/mL
- concentration in plasma (Rat [14]; 8 h): 15.5 ng/mL
- concentration in heart (Rat [15]): 12100 ng/g
- concentration in plasma (Rat [16]): 362 ng/mL

- concentration in kidney (Rat [17]): 187 ng/g
- concentration in plasma (Rat [18]; 5 min): 22400 ng/mL
- concentration in plasma (Rat [18]; 3 h): 516 ng/mL
- concentration in plasma (Rat [19]; 0.75 h): 2220 ng/mL
- concentration in plasma (Rat [19]; 12 h): 28.7 ng/mL
- concentration in kidney (Rat [20]): 351 ng/g
- concentration in liver (Rat [21]): 4650 ng/g
- concentration in liver (Rat [22]): 5950 ng/g
- concentration in kidney (Rat [23]): 985 ng/g
- concentration in liver (Rat [24]): 4670 ng/g
- concentration in brain (Rat [25]): 9550 ng/g
Structure (SMILES): OCCC(F)(F)C(F)(F)C(F)(F)C(F)(F)C(F)(F)C(F)(F)C(F)(F)C(F)(F)F [Fluorotelomer alcohol 8+2]

Structure (SMILES): O=C(O)CSCC(=O)O [Thiodiglycolic Acid]
- concentration in liver (Rat [26]): 183000 ng/g
- concentration in plasma (Rat [27]): 4150 ng/mL
- concentration in thymus (Rat [28]): 395 ng/g
- concentration in plasma (Rat [29]): 2900 ng/mL
- concentration in heart (Rat [30]): 527 ng/g
- concentration in heart (Rat [31]): 2320 ng/g
- concentration in thymus (Rat [32]): 4680 ng/g
- concentration in thymus (Rat [33]): 10100 ng/g
- concentration in plasma (Rat [34]): 676 ng/mL
- concentration in heart (Rat [35]): 6060 ng/g
- concentration in thymus (Rat [36]): 986 ng/g
